# Test results as given in ChEMBL document CHEMBL3414467, “Exploring the 7-oxo-thiazolo[5,4-d]pyrimidine core for the design of new human adenosine A3 receptor antagonists. Synthesis, molecular modeling studies and pharmacological evaluation” (Eur J Med Chem, 2015).
# Molecular target: T1, Adenosine receptor A3 (Homo sapiens) (UniProt P0DMS8)
# T1 sequence (whole entry): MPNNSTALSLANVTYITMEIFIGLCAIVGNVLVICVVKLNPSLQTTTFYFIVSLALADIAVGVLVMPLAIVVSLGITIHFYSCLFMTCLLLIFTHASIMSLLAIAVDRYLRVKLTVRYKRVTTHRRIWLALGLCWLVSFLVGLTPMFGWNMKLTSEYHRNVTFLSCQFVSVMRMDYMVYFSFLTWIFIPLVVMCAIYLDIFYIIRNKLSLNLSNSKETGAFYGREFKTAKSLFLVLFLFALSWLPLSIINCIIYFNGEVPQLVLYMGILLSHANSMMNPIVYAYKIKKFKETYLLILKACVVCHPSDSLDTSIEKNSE
# Assay: Displacement of [125I]AB-MECA from human adenosine A3 receptor expressed in CHO cell membranes at 1 uM incubated for 120 mins by scintillation counting method
# In short: (§1)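 Membranes from hA3-CHO cells (50 μg protein/assay), pretreated with 2 IU/mL adenosine deaminase. Incubated with 0.5 nM [125I]AB-MECA in 50 mM Tris HCl, 10 mM MgCl2, 1 mM EDTA, pH 7.4, with six to eight compound concentrations; percent inhibition taken at 1 μM. Ki from IC50 by Cheng–Prusoff, means of four assays in duplicate.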
row,inhibition [%],Structure (SMILES)
1,25,Cc1nc2sc(Nc3ccc(Cl)c(Cl)c3)nc2c(=O)[nH]1
2,49,Cc1nc2sc(Nc3ccc(Cl)cc3)nc2c(=O)[nH]1
3,33,Cc1nc2sc(-c3cccnc3)nc2c(=O)[nH]1
4,15,Cc1nc2sc(-c3cccc(C(F)(F)F)c3)nc2c(=O)[nH]1
5,1,Cc1nc2sc(-c3ccc(C(=O)O)cc3)nc2c(=O)[nH]1

# Molecular target: Adenosine receptor A2a (Homo sapiens) (UniProt P29274)
# Sequence (P29274 whole entry): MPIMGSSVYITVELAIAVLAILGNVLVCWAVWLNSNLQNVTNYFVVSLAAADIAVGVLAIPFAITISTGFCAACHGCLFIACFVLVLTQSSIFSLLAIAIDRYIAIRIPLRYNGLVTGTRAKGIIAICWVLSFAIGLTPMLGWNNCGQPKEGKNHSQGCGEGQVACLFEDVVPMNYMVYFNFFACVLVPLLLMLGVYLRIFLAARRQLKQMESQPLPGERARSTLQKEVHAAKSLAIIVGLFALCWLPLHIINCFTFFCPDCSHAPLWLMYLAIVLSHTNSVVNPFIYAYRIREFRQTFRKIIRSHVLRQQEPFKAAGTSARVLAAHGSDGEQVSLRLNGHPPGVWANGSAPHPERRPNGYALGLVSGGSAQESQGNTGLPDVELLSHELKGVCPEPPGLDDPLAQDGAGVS
# Assay: Displacement of [3H]ZM241385 from human adenosine A2A receptor expressed in CHO cell membranes at 1 uM incubated for 60 mins by scintillation counting method
# In short: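 Membranes from hA2A-CHO cells (50 μg protein/assay), deaminase-treated. Incubated with 1 nM [3H]ZM241385 in 50 mM Tris HCl, 10 mM MgCl2, pH 7.4 for 60 min at 4 °C. Nonspecific binding defined with 1 μM ZM241385. Test compounds at 1 μM, reported as percent inhibition. Filter separation; scintillation counting.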
row,inhibition [%],Structure (SMILES)
1,1,COc1ccc(-c2nc3c(=O)[nH]c(C)nc3s2)cc1
2,31,Cc1cccc(-c2nc3c(=O)[nH]c(C)nc3s2)c1
3,1,Cc1nc2sc(-c3cccs3)nc2c(=O)[nH]1
4,15,Cc1nc2sc(-c3ccc(F)cc3)nc2c(=O)[nH]1
5,1,Cc1nc2sc(-c3cccc(F)c3)nc2c(=O)[nH]1
6,2,Cc1ccc(-c2nc3c(=O)[nH]c(C)nc3s2)cc1
7,10,Cc1nc2sc(-c3cccc(Cl)c3)nc2c(=O)[nH]1
8,1,Cc1nc2sc(-c3cccnc3)nc2c(=O)[nH]1

# Continued, compound first:
row,Structure (SMILES),inhibition [%]
1,COc1cccc(Nc2nc3c(=O)[nH]c(C)nc3s2)c1,1
2,Cc1nc2sc(Cc3ccccc3)nc2c(=O)[nH]1,1
3,CCOc1nc(C)nc2sc(Nc3cccc(OC)c3)nc12,25
4,Cc1nc2sc(Nc3ccc(Cl)c(Cl)c3)nc2c(=O)[nH]1,16
5,Cc1nc2sc(Nc3ccc(Cl)cc3)nc2c(=O)[nH]1,18
6,Cc1cccc(Nc2nc3c(=O)[nH]c(C)nc3s2)c1,8
7,Cc1nc2sc(-n3cccc3)nc2c(=O)[nH]1,9
8,Cc1nc2sc(-c3cccc(C(F)(F)F)c3)nc2c(=O)[nH]1,15
9,Cc1nc2sc(-c3ccc(C(=O)O)cc3)nc2c(=O)[nH]1,1

# Molecular target: T2, Adenosine receptor A3 (Homo sapiens, UniProt P0DMS8)
# T2 sequence (P0DMS8 whole entry): T1 sequence (whole entry)
# Assay: Displacement of [125I]AB-MECA from human adenosine A3 receptor expressed in CHO cell membranes incubated for 120 mins by scintillation counting method
# In short: as §1
row,Ki [nM],Structure (SMILES)
1,38,COc1ccc(-c2nc3c(=O)[nH]c(C)nc3s2)cc1
2,384,Cc1cccc(-c2nc3c(=O)[nH]c(C)nc3s2)c1
3,248,Cc1nc2sc(-c3cccs3)nc2c(=O)[nH]1
4,107,Cc1nc2sc(-c3ccc(F)cc3)nc2c(=O)[nH]1
5,109,Cc1nc2sc(-c3cccc(F)c3)nc2c(=O)[nH]1
6,33,Cc1ccc(-c2nc3c(=O)[nH]c(C)nc3s2)cc1
7,826,Cc1nc2sc(-c3cccc(Cl)c3)nc2c(=O)[nH]1

# The remaining lines, values behind:
row,Structure (SMILES),Ki [nM]
1,COc1cccc(Nc2nc3c(=O)[nH]c(C)nc3s2)c1,113
2,Cc1nc2sc(Cc3ccccc3)nc2c(=O)[nH]1,427
3,CCOc1nc(C)nc2sc(Nc3cccc(OC)c3)nc12,110
4,Cc1cccc(Nc2nc3c(=O)[nH]c(C)nc3s2)c1,450
5,Cc1nc2sc(-n3cccc3)nc2c(=O)[nH]1,227

# Molecular target: T3, Adenosine receptor A2b (Homo sapiens) (UniProt P29275)
# T3 sequence (whole entry): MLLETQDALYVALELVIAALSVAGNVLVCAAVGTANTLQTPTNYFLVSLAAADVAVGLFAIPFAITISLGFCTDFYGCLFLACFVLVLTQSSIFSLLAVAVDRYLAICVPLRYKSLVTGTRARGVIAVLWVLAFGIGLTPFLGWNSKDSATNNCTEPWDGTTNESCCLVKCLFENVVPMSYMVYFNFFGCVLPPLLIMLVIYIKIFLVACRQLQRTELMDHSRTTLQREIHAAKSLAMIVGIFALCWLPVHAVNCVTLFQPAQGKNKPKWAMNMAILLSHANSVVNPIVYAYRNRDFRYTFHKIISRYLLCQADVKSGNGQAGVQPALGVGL
# Assay: Antagonist activity against human adenosine A2B receptor expressed in CHO cells assessed as inhibition of NECA-induced cAMP production at 1 uM by scintillation counting method
# Assay type: functional, cell-based
# In short: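 hA2B-transfected CHO cells (1 × 10⁶ cells/assay) in buffered saline-glucose medium with 2 IU/mL adenosine deaminase and Ro 20-1724, preincubated 10 min at 37 °C, stimulated with 200 nM NECA; test compounds at 1 μM, reported as percent inhibition. Stopped with cold 6% TCA, ether-extracted; cAMP measured by competition binding with [3H]cAMP and beef adrenal binding protein.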
row,inhibition [%],Structure (SMILES)
1,3,COc1ccc(-c2nc3c(=O)[nH]c(C)nc3s2)cc1
2,1,Cc1cccc(-c2nc3c(=O)[nH]c(C)nc3s2)c1
3,1,Cc1nc2sc(-c3cccs3)nc2c(=O)[nH]1
4,17,Cc1nc2sc(-c3ccc(F)cc3)nc2c(=O)[nH]1
5,1,Cc1nc2sc(-c3cccc(F)c3)nc2c(=O)[nH]1
6,3,Cc1ccc(-c2nc3c(=O)[nH]c(C)nc3s2)cc1
7,1,Cc1nc2sc(-c3cccc(Cl)c3)nc2c(=O)[nH]1
8,1,Cc1nc2sc(-c3cccnc3)nc2c(=O)[nH]1

# Further lines, the compound ahead of its results:
row,Structure (SMILES),inhibition [%]
1,COc1cccc(Nc2nc3c(=O)[nH]c(C)nc3s2)c1,1
2,Cc1nc2sc(Cc3ccccc3)nc2c(=O)[nH]1,1
3,CCOc1nc(C)nc2sc(Nc3cccc(OC)c3)nc12,1
4,Cc1nc2sc(Nc3ccc(Cl)c(Cl)c3)nc2c(=O)[nH]1,1
5,Cc1nc2sc(Nc3ccc(Cl)cc3)nc2c(=O)[nH]1,1
6,Cc1cccc(Nc2nc3c(=O)[nH]c(C)nc3s2)c1,1
7,Cc1nc2sc(-n3cccc3)nc2c(=O)[nH]1,3
8,Cc1nc2sc(-c3cccc(C(F)(F)F)c3)nc2c(=O)[nH]1,17
9,Cc1nc2sc(-c3ccc(C(=O)O)cc3)nc2c(=O)[nH]1,1

# Molecular target: T4, Adenosine receptor A1 (Homo sapiens) (UniProt P30542)
# T4 sequence (whole entry): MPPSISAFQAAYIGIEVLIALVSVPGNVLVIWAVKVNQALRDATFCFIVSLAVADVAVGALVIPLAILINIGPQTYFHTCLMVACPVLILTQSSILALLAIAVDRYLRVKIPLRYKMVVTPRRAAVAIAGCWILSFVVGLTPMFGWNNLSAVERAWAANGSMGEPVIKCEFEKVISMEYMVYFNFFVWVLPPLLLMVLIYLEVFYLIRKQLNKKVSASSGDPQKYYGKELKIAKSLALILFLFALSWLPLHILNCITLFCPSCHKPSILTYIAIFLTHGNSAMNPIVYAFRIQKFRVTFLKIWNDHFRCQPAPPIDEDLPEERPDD
# Assay: Displacement of [3H]DPCPX from human adenosine A1 receptor expressed in CHO cell membranes at 1 uM incubated for 120 mins by scintillation counting method
# In short: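 Membranes from hA1-CHO cells (50 μg protein/assay), pretreated with adenosine deaminase 2 IU/mL, 30 min at 37 °C. Incubated with 1 nM [3H]DPCPX in 50 mM Tris HCl pH 7.4 for 120 min at 25 °C. Nonspecific binding defined with 1 μM DPCPX. Test compounds at 1 μM, reported as percent inhibition. Separation by GF/B filtration; read by scintillation counting.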
row,inhibition [%],Structure (SMILES)
1,10,COc1ccc(-c2nc3c(=O)[nH]c(C)nc3s2)cc1
2,1,Cc1cccc(-c2nc3c(=O)[nH]c(C)nc3s2)c1
3,4,Cc1nc2sc(-c3cccs3)nc2c(=O)[nH]1
4,1,Cc1nc2sc(-c3ccc(F)cc3)nc2c(=O)[nH]1
5,1,Cc1nc2sc(-c3cccc(F)c3)nc2c(=O)[nH]1
6,17,Cc1ccc(-c2nc3c(=O)[nH]c(C)nc3s2)cc1
7,24,Cc1nc2sc(-c3cccc(Cl)c3)nc2c(=O)[nH]1
8,1,Cc1nc2sc(-c3cccnc3)nc2c(=O)[nH]1

# The remaining lines, values behind:
row,Structure (SMILES),inhibition [%]
1,COc1cccc(Nc2nc3c(=O)[nH]c(C)nc3s2)c1,8
2,Cc1nc2sc(Cc3ccccc3)nc2c(=O)[nH]1,11
3,CCOc1nc(C)nc2sc(Nc3cccc(OC)c3)nc12,3
4,Cc1nc2sc(Nc3ccc(Cl)c(Cl)c3)nc2c(=O)[nH]1,30
5,Cc1nc2sc(Nc3ccc(Cl)cc3)nc2c(=O)[nH]1,33
6,Cc1cccc(Nc2nc3c(=O)[nH]c(C)nc3s2)c1,12
7,Cc1nc2sc(-n3cccc3)nc2c(=O)[nH]1,1
8,Cc1nc2sc(-c3cccc(C(F)(F)F)c3)nc2c(=O)[nH]1,1
9,Cc1nc2sc(-c3ccc(C(=O)O)cc3)nc2c(=O)[nH]1,1
